Compound activity: PubChem, Johns Hopkins Ion Channel Center
A selection: hits, their analogues and other compounds. The true share with any hit is near 3.5%.
RGS4 pot: RGS4 potentiators or activators, primary screen, cell-based, HEK293 M3R inducible RGS4, calcium flux | carbachol calcium flux Fluo4; stronger effect = lower value | B-score at 10 µM | 0.92% of 310,000 active | AID 463111, 2010;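 active = B-score of the integrated calcium signal more than 4 SD below the library mean, with starting fluorescence not abnormally high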;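 note: negative B-score means reduced calcium response which marks RGS4 activation or potentiation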
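Reagent: ECmax carbachol challenge; Test system: M3R-expressing HEK293 line, RGS4 induced by doxycycline; Schedule: overnight RGS4 induction, 30 min dye load 37 °C, 20 min compound RT; Detection: calcium dye Fluo4 fluorescence; Read-out: Agonist-evoked peak-minus-minimum fluorescence over baseline, integrated ratio, B score.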
MrgX1 ag: agonists of human MrgX1 receptor, primary screen, HEK293 cells, Fluo-4 calcium flux; Fluo-4 calcium fluorescence, agonist mode; stronger effect = higher value; B-score at 10 µM; 0.44% of 310,000 active;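 active = calcium response B-score plate-corrected fluorescence ratio at least 3 library SD, with starting fluorescence B-score inside 5 SD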
Target sequence (Q96LB2 whole entry, looked up): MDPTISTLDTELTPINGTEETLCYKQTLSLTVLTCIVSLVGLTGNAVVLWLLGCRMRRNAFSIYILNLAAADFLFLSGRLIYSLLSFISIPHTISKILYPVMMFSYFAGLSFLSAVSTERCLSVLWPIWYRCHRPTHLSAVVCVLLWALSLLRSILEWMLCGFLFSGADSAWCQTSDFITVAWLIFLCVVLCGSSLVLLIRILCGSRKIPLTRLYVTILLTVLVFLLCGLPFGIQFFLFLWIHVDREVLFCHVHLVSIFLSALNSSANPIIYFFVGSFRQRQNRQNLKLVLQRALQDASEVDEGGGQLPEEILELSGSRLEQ
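Material: MrgX1-expressing HEK293 cells / Dosing: compound as first of three additions / Incubation: overnight seeding, then 1 h dark dye loading / Signal: Fluo-4 NW calcium fluorescence / Evaluation: B-scored fluorescence response ratio / Benchmarks: positive and negative control wells on each plate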
RGS4 block: RGS4 inhibitors, primary screen, cell-based, HEK293 M3R inducible RGS4, calcium flux | B-score at 10 µM | 0.45% of 310,000 active | Fluo-4 calcium flux; stronger effect = higher value; triggered by carbachol at its EC20 | Regulator of G-protein signaling 4 (Homo sapiens), P49798;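 active = B-score, a plate-corrected calcium signal, over three deviations above library mean, with baseline fluorescence within five deviations of library mean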;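 note: RGS4 expression induced by doxycycline in cells with stable M3 receptor; B-score is computed from the integrated fluorescence ratio over baseline after carbachol; higher B-score means a larger calcium signal and so more RGS4 inhibition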
Target sequence (P49798 whole entry, looked up): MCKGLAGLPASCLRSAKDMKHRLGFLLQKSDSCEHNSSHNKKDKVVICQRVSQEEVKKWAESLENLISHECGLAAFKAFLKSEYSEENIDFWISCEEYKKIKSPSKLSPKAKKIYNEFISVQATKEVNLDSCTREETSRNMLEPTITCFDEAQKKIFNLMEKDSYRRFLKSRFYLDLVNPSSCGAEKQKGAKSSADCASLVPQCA
MrgX1 antag: antagonists of human MrgX1 receptor, primary screen, HEK293 cells, Fluo-4 calcium flux; Mas-related G-protein coupled receptor member X1 (Homo sapiens), Q96LB2; BAM8-22 antagonism; stronger effect = lower value; B-score at 10 µM; 1.3% of 310,000 active;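 active = calcium-response B-score plate-corrected more than 3 library SD below zero, starting fluorescence within 5 deviations, no agonist response on first addition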;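 note: peak minus trough fluorescence over baseline after final BAM8-22 challenge near maximal dose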
MrgX1 allo act: positive allosteric modulators of MrgX1, primary screen, HEK293 cells, Fluo-4 calcium flux | Mas-related G-protein coupled receptor member X1 (Homo sapiens), Q96LB2 | FDSS; stronger effect = higher value | B-score at 10 µM | 0.63% of 310,000 active;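 active = plate-corrected calcium response at least 3 library SD above typical, normal starting fluorescence, not activating the receptor alone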;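 note: compound read alongside a low EC10 to EC30 dose of BAM8-22 agonist; peak minus trough fluorescence over baseline measured at the second addition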
RGS4 act valid: reduced carbachol calcium response, RGS4-induced M3R cells, confirmation, RGS4 activator project, cell-based, HEK293 M3R/RGS4 inducible, calcium flux, duplicate. inhibition, % at 10 µM. shares compounds with RGS4 pot. 89% of 1,100 active. carbachol calcium flux Fluo4;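 active = inhibition above 3 SD of the buffer control wells, cut at about 41% in these data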;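 note: signal is the integrated peak-minus-minimum Fluo4 fluorescence over baseline ratio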
RGS4 act ctr: RGS4 activator counter-screen hit in non-induced cells; HEK293 M3R non-induced RGS4, Fluo4 calcium flux; after carbachol challenge at its EC90; inhibition, % at 10 µM; 82% of 1,100 active; shares compounds with RGS4 pot;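 active = inhibition exceeding 3 SD of buffer-only control wells, cut at about 26% in these data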;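 note: percent drop in integrated peak-minus-baseline over baseline Fluo4 ratio after carbachol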
RGS4 block valid: enhanced carbachol calcium response, M3R/RGS4 cells, RGS4 inhibitor project, cell-based, validation screen, HEK293 M3R/RGS4, calcium flux. shares compounds with RGS4 block. carbachol calcium Fluo-4 fluorescence; carbachol added at its EC20; 0 = buffer wells, 100 = carbachol control. calcium response, % at 10 µM. 65% of 1,700 active;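 active = duplicate-averaged calcium response above the buffer-only control mean plus 5 SD of those controls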;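 note: integrated fluorescence ratio F max minus min over baseline F0; higher response in RGS4-induced cells means RGS4 inhibition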
M3R Ca ctr: carbachol calcium response in non-induced M3R cells, confirmation, counter-screen for RGS4 inhibitor project, cell-based, HEK293 M3R; activity (percent), % at 10 µM; carbachol calcium Fluo-4; submaximal (EC20) carbachol stimulus; buffer wells 0%, carbachol control wells 100%; shares compounds with RGS4 block; 20% of 1,900 active; call rule not given here;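 note: RGS4 induction absent so cells express M3R without RGS4; higher means more calcium signal and flags a non-specific hit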
RGS4 inh ctr2: second RGS4 inhibitor counter-screen in uninduced cells lacking carbachol; shares compounds with RGS4 block; HEK293 M3R/RGS4 non-induced, Fluo-4 calcium, no carbachol; normalised: buffer wells 0%, carbachol wells 100%; calcium response (agonist-mode artifact), % at 10 µM; 22% of 1,900 active; AID 493001;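 active = duplicate-averaged calcium rise in uninduced cells above buffer wells' mean plus 5 SD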
* marks the source's active call; other numbers are inactive results; i = inactive; x = no result given.

SMILES	RGS4 pot	MrgX1 ag	RGS4 block	MrgX1 antag	MrgX1 allo act	M3R Ca ctr	RGS4 inh ctr2	others
CCOC(C(=O)OCCCN(CC)CC)(c1ccccc1)c1ccccc1	i	i	i	i	i	x	x
CCOc1ccc(N2C(=O)NC(=O)/C(=C\c3cc(OC)c(OC)cc3[N+](=O)[O-])C2=O)cc1	i	i	i	i	i	x	x
COc1ccccc1N(CC(=O)NC1CCCC1)C(=O)c1cnn(C(C)C)c1	i	i	i	i	i	x	x
N#CC(C#N)=NNc1ccc(-n2ccc(C(F)(F)F)n2)cc1	i	i	i	i	i	x	x
CCOc1cccc(N2C(=O)/C(=C/c3ccco3)C(=O)NC2=S)c1	i	i	i	i	i	x	x
C/C(O)=C(\C#N)C(=O)Nc1cc(Br)ccc1Br	x	i	x	i	i	x	x
COc1ccc(-n2c(O)c(C(C)=NC3CC3)c(=O)[nH]c2=O)cc1	i	i	i	i	i	x	x
COc1ccc(N2C(=O)NC(=O)/C(=C/c3ccc([N+](=O)[O-])s3)C2=O)cc1	i	i	6.07*	i	i	i	i	RGS4 block valid=16.0%*
CCOc1ccc(-n2c(O)c(N=Nc3c(C)n(C)n(-c4ccccc4)c3=O)c(=O)[nH]c2=O)cc1	i	i	i	i	i	x	x
CCOc1cccc(CNCCc2c(C)[nH]c3ccc(OC(F)(F)F)cc23)c1O	-8.92*	i	i	-5.29*	i	x	x	RGS4 act valid=90.0*;RGS4 act ctr=89.8*
Cc1ccc2c(c1Cl)NC(C(=O)O)C1CC(Sc3ccccc3[N+](=O)[O-])C(Cl)C21 (stereo not drawn)	i	i	i	i	i	x	x
COc1cc(C)cc2oc(=O)c(CC(=O)N3C[C@H]4C[C@@H](C3)c3cccc(=O)n3C4)c(C)c12	i	i	i	i	i	x	x
COc1ccc(CCN(C)Cc2c(F)cccc2F)cc1OC	i	i	i	i	i	x	x
COc1cccc(N2C(=O)/C(=C/c3ccc(C)o3)C(=O)NC2=S)c1	i	i	10.3*	i	i	33.0%*	19.5%*	RGS4 block valid=93.0%*
Cc1nn(Cc2ccccc2)c(C)c1C(=O)NCc1ccccc1	i	i	i	i	i	x	x
N#Cc1c(N2CCNCC2)nc(-c2ccco2)c2c1CCCC2	i	i	5.51*	i	i	i	i	RGS4 block valid=i
OC(CC#CCN1CCCCCC1)(c1ccccc1)C1CCCC1 (stereo not drawn)	-7.65*	i	i	i	i	x	x	RGS4 act valid=93.0*;RGS4 act ctr=94.8*
CCCCc1cc(=O)oc2cc(OCC(=O)N3C[C@H]4C[C@@H](C3)c3cccc(=O)n3C4)c(Cl)cc12	i	i	i	i	i	x	x
COc1ccccc1N1C(=O)NC(=O)/C(=C\c2cnn(-c3ccccc3)c2)C1=O	i	i	i	i	i	x	x
CCc1c(C)nc(N)nc1N1N=C1SC(C(C)=O)C(C)=O	i	i	i	i	i	x	x
Cc1ccc(/C=C2\C(=O)NC(=S)N(c3ccc(F)cc3)C2=O)o1	i	i	i	i	i	i	11.5%*
COc1cccc(N2C(=O)NC(=O)/C(=C/c3ccc4c(c3)Cc3ccccc3-4)C2=O)c1	i	i	i	i	i	x	x
CCOC(=O)CC1=C(C(=O)OCC)C2(C(=O)N1CC(=O)OC)C(C#N)=C(N)Oc1ccccc12 (stereo not drawn)	i	i	i	i	i	x	x
CC(=O)NC(Cc1ccc(N(CCCl)CCCl)cc1)C(=O)NCC(=O)NCC(=O)O (stereo not drawn)	i	i	i	i	i	x	x
COc1cccc(N2C(=O)NC(=O)/C(=C/c3ccc([N+](=O)[O-])s3)C2=O)c1	i	i	10.2*	i	i	35.0%*	i	RGS4 block valid=20.5%*
SMILES	RGS4 pot	MrgX1 ag	RGS4 block	MrgX1 antag	MrgX1 allo act	M3R Ca ctr	RGS4 inh ctr2	others
CC1(C(O)(C#CCN2CCCCC2)c2ccccc2)CCCC1 (stereo not drawn)	-7.56*	i	i	i	i	x	x	RGS4 act valid=93.0*;RGS4 act ctr=89.3*
C=C(CO)CC1CC(O)[C@]2(C)OC3CC4OC5C[C@]6(C)O[C@]7(C)CCC8OC9C[C@]%10(C)OC%11C(C)=CC(=O)OC%11CC%10OC9C[C@@H](C)C8OC7CC6O[C@]5(C)C/C=C\C4OC3CC2O1 (stereo partly drawn)	i	i	i	i	i	i	i
COc1ccc(N2C(=O)NC(=O)/C(=C\c3ccc([N+](=O)[O-])s3)C2=O)cc1	i	i	5.24*	i	i	i	i	RGS4 block valid=22.5%*
COc1ccccc1N1C(=O)NC(=O)/C(=C/c2ccc([N+](=O)[O-])s2)C1=O	i	i	i	i	i	i	i
Brc1ccc2c(c1)C(OC1CN3CCC1CC3)c1ccccc1CS2 (stereo not drawn)	-14.2*	i	i	i	i	x	x	RGS4 act valid=94.5*;RGS4 act ctr=90.3*
Cc1ccc(/C=C2\C(=O)NC(=S)N(c3ccc(F)cc3)C2=O)s1	i	i	14.7*	i	i	i	i	RGS4 block valid=29.0%*
COc1ccc(N2C(=O)/C(=C/c3cccs3)C(=O)NC2=S)cc1	i	i	8.3*	i	i	i	i	RGS4 block valid=i
COc1cccc(CNC2CN3CCC2CC3)c1OC (stereo not drawn)	-7.73*	i	i	i	i	x	x	RGS4 act valid=56.0*;RGS4 act ctr=25.8*
